High-throughput results (PubChem BioAssay)
The list is not random: actives were taken first. Their share in the collection is about 2.9%.
DENV2 CPE – DENV2-induced cell death inhibition; DENV2-infected cells, cytopathic effect rescue, plate reader; CPE inhibition, % at 9.99 µM; actives 1.7% (n = 350,000); AID 651640; in the data active = CPE inhibition above about 20%, passing the limit was not always enough; inconclusive = no clear call, values can overlap the other calls; tested in BHK-21 cells;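 note: 0% = median of neutral control wells and 100% = median of positive control wells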
SIRT5 inh – blocks human SIRT5 desuccinylation of peptide; Q9NXA8; Purified SirT5, succinyl-peptide AMC, trypsin-coupled fluorescence; inhibition, % at 15 µM; actives 1.1% (n = 330,000); AID 652115; in the data active = inhibition above about 15%; inconclusive = no clear call, values can overlap the other calls
Target sequence (Q9NXA8 whole entry, looked up): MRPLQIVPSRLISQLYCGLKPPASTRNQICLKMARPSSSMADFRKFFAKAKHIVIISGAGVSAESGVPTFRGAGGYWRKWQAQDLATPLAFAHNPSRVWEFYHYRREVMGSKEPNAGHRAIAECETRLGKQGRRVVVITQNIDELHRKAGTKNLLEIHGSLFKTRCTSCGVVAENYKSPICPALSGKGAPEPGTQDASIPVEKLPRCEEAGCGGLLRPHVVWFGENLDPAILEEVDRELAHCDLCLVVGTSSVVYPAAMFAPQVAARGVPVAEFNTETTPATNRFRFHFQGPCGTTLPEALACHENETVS
Statin myotox sup – protects C2C12 myotubes from simvastatin toxicity; rescue of ATP level, % at 7.49 µM; actives 0.78% (n = 330,000); ATP luminescence, 48 h; scaled: DMSO 0, geranylgeraniol control 100;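 active = mean ATP rescue above about 67%, or every replicate alone reaching that limit, limit read from the data, passing the limit was not always enough; inconclusive = no clear call, values can overlap the other calls; inactive = mean under the limit and some replicate under it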;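 note: myotubes were challenged with 10 µM simvastatin during compound exposure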
S100A4 MyoIIA – S100A4-myosin IIA interaction inhibition; S100A4/TAMRA-MyoIIA peptide fluorescence polarization; inhibition, % at 10.7 µM; actives 0.14% (n = 360,000);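 active = mean inhibition of at least 70% across replicates, with every replicate also reaching that level; inconclusive = mean inhibition reaches 70% but some replicates fall short; inactive = mean inhibition below 70%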
Target sequence (P26447 whole entry, looked up): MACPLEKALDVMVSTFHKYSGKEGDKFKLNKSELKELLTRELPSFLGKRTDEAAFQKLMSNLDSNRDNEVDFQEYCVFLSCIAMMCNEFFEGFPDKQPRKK
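Compound dosing: one dose per compound; test system: human S100A4 monomer with TAMRA-labelled myosin IIA peptide; probe or stimulus: TAMRA-labelled myosin IIA heavy-chain peptide probe, 5 nM; medium: HEPES buffer with Ca2+, pH 7.2; schedule: 5 min incubation before reading; benchmarks: neutral control DMSO, positive control TFP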
PGC1a acetyl inh – PGC1a acetylation modulation, inhibitor mode; U2OS PGC1a acetylation, AlphaScreen anti-acetyl-lysine; with virally co-expressed GCN5 acetyltransferase; inhibition, % at 15.6 µM; actives 0.17% (n = 350,000);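 active = every replicate shows inhibition of at least 40%; inconclusive = mean inhibition at least 40% but some replicate below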;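 note: 0% = neutral control wells and 100% = positive control wells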
* hit, by the source's call; ? = inconclusive; . = no result shown; ! = a repeat was not active.

SMILES	DENV2 CPE	SIRT5 inh	Statin myotox sup	S100A4 MyoIIA	PGC1a acetyl inh
C[C@H](CO)N1C[C@H](C)[C@H](CN(C)Cc2ccc(-c3ccccc3)cc2)Oc2ccc(NC(=O)CCCCCC(=O)Nc3ccccc3N)cc2C1=O	32*	23*	.	0	1
C[C@@H]1CN([C@@H](C)CO)C(=O)c2cc(NC(=O)Nc3ccc(C(F)(F)F)cc3)ccc2O[C@H]1CN(C)S(=O)(=O)c1cccs1	.	.	.	.	0
COc1cc(C=C2NC(=O)NC2=O)ccc1O	-2	.	-1	9	-7
CCCCCCN1C[C@@H](O)[C@H](n2cc(-c3ccc(F)cc3)nn2)C[C@@H]1c1ccc(C)cc1	72*	-1	20	-6	-1
C[C@H]1CCCCO[C@@H](CN(C)C)[C@@H](C)CN([C@@H](C)CO)C(=O)c2cc(NC(=O)c3ccncc3)ccc2O1	12	0	-26	-1	-7
O=C(N[C@@H]1CC[C@@H](CCNS(=O)(=O)c2ccc(F)cc2)O[C@H]1CO)c1cccnc1	-3	-1	-2	0	3
S=C1N(c2ccccc2)C(c2ccccc2)N2CCCN12 (centres undefined)	.	.	132*	.	-2
O=C(NCC[C@@H]1CC[C@H](NC(=O)c2ccccc2F)[C@@H](CO)O1)c1ccc2c(c1)OCO2	?	16*	-19	-6	8
OCc1cn(-c2ccccc2)nc1-c1ccc(Br)cc1	48*	-1	-8	0	17
CCc1c(-c2cccc(Cl)c2)ncn1Cc1cccc(-c2ccccc2)c1	22*	5	.	-6	.
O=C(NCc1ccc(F)cc1)[C@@H]1N[C@@H]2c3ccc(-c4ccccc4)c(=O)n3C[C@@H]2[C@H]1CO	-11	-20	1	-18	.
CO/N=C/CC(=O)c1ccc(-c2ccccc2)cc1	0	29*	.	-10	.
C[C@H]1CN([C@@H](C)CO)S(=O)(=O)c2ccc(Br)cc2O[C@@H]1CN(C)S(=O)(=O)c1ccc(F)cc1	8	0	88*	3	1
CN(C)CC(=O)N1CC2(C1)[C@H](c1ccccc1)[C@@H](CO)N2C(=O)C1CCCC1	-1	-9	.	12	-5
COc1cccc(-c2nnc(SCC(=O)N3CCCc4ccccc43)o2)c1	.	.	98*	.	-3
COc1ccc(NC(=O)Nc2cccc3c2O[C@H](CN(C)S(=O)(=O)c2ccccc2)[C@@H](C)CN([C@H](C)CO)C3=O)cc1	-4	1	-14	0	-10
CCOc1c2ccc(C(=O)NCc3ccc4c(c3)OCO4)cc2nn1CC	32*	-12	-18	-10	.
O=C(Nc1ccccc1F)N[C@H]1CC[C@H](CCNC(=O)C2CCCCC2)O[C@H]1CO	-11	7	-1	87*	-17
C[C@@H]1CN([C@H](C)CO)C(=O)c2cc(-c3ccccc3)cnc2O[C@@H]1CN(C)C(=O)C1CCCCC1	12	-9	14	-6	-8
Cc1ccc(S(=O)(=O)Nc2ccc3c(c2)C(=O)N([C@H](C)CO)C[C@H](C)[C@@H](CN(C)Cc2ccc(C(F)(F)F)cc2)OCCCC[C@@H](C)O3)cc1	-11	2	.	4	-1
CO[C@@H]1CN(C)C(=O)c2ccc(NC(=O)Nc3cccc(F)c3)cc2OC[C@@H](C)N(C(=O)Nc2c(C)noc2C)C[C@H]1C	63*	.	-12	-6	2
COc1cccc(CN2[C@H](CO)[C@@H](c3ccccc3)C23CN(C(=O)C2CCC2)C3)c1	5	24*	.	7	-7
COc1ccc(NC(=O)Nc2ccc3c(c2)CC(=O)N([C@@H](C)CO)C[C@@H](C)[C@@H](CN(C)CC2CC2)O3)cc1	17	0	-7	12	-5
O=C(C[C@@H]1CC[C@@H]2[C@H](COC[C@H](O)CN2C(=O)c2cccnc2)O1)NCc1ccc(Cl)cc1	3	10	8	94*	-2
C[C@@H]1CCCCO[C@@H](CN(C)C(=O)c2ccncc2)[C@@H](C)CN([C@@H](C)CO)C(=O)c2cc(NS(=O)(=O)c3cn(C)cn3)ccc2O1	-4	-1	.	5	7
SMILES	DENV2 CPE	SIRT5 inh	Statin myotox sup	S100A4 MyoIIA	PGC1a acetyl inh
C[C@@H]1CN([C@@H](C)CO)C(=O)c2cc(NS(=O)(=O)c3ccccc3)ccc2O[C@@H]1CN(C)Cc1ccc(-c2ccccc2)cc1	11	18*	14	-6	11
CC(C)c1cn(CC[C@H]2CC[C@@H](NC(=O)C3CCOCC3)[C@@H](CO)O2)nn1	3	12	.	1	9
O=C(Cc1ccncc1)NCC[C@@H]1CC[C@@H](NC(=O)Nc2cccc(F)c2)[C@@H](CO)O1	23*	-1	3	-6	10
CSc1nc(SCC(=O)O)c2sc3nc(-c4ccccc4)c4c(c3c2n1)CCC4	4	19*	-39	2	-3
C[C@@H]1CN([C@@H](C)CO)C(=O)Cc2cc(NS(=O)(=O)c3ccc(F)cc3)ccc2O[C@@H]1CN(C)C(=O)NC1CCCCC1	-8	19*	38	1	-6
O=C(Nc1ccc(Cl)cc1)N[C@@H]1CC[C@@H](CCn2cc(Cc3ccccc3)nn2)O[C@@H]1CO	-6	4	8	-4	3
CO[C@H]1CN(C)C(=O)c2ccc(NC(=O)NC(C)C)cc2OC[C@H](C)NC[C@@H]1C	30*	-3	.	-7	4
C[C@@H]1CN([C@H](C)CO)C(=O)c2cccc(NC(=O)c3ccc(-c4nccs4)cc3)c2O[C@@H]1CN(C)C(=O)Nc1ccc(F)cc1	63*	5	87*	-5	4
C[C@@H]1CN([C@@H](C)CO)C(=O)c2cccc(NS(=O)(=O)c3ccccc3)c2O[C@@H]1CN(C)Cc1ccc(Oc2ccccc2)cc1	-7	2	10	-4	-24
Cc1noc(C)c1NC(=O)Nc1ccc2c(c1)C(=O)N([C@H](C)CO)C[C@H](C)[C@H](CN(C)C(=O)NC1CCCCC1)O2	1	0	-22	-3	5
COc1cccc(CNC(=O)[C@H]2CCCN2C(=O)[C@H]2CCCN2C(=O)N2CCOCC2)c1	9	-1	.	-17	.
COc1ccc(NC(=O)Nc2cccc3c2O[C@@H](CN(C)C(=O)Nc2ccc(OC)cc2)[C@@H](C)CN([C@@H](C)CO)C3=O)cc1	2	5	21	-2	7
COc1c2c(cc3oc(CO[C@@H]4O[C@H](CO)[C@@H](O)[C@H](O)[C@H]4O)cc(=O)c13)O[C@H](C(C)(C)O)C2	24*	-3	5	-4	-9
O=C(c1ccccc1)N1C[C@H]2[C@@H](c3ccccc31)[C@@H](CO)N2C(=O)CN1CCOCC1	2	2	7	4	5
CCN(CC(=O)Nc1c(F)cccc1F)C(=O)c1ccc2c(c1)NC(=O)C(C)S2 (centres undefined)	-7	27*	-25	-2	.
COc1ccc(C(=O)NCc2cccnc2)cc1Br	.	.	9	.	-10
COc1ccc2c3c([nH]c2c1)[C@H](CO)N(C(C)=O)CC31CN(C(=O)Nc2ccccc2F)C1	13	.	.	.	7
